Results gathered from unrelated publications.
Target: Serine/threonine-protein kinase ULK2 (ULK2, Homo sapiens, UniProt Q8IYT8)
Sequence (Q8IYT8 1-1036, as in one of the studies): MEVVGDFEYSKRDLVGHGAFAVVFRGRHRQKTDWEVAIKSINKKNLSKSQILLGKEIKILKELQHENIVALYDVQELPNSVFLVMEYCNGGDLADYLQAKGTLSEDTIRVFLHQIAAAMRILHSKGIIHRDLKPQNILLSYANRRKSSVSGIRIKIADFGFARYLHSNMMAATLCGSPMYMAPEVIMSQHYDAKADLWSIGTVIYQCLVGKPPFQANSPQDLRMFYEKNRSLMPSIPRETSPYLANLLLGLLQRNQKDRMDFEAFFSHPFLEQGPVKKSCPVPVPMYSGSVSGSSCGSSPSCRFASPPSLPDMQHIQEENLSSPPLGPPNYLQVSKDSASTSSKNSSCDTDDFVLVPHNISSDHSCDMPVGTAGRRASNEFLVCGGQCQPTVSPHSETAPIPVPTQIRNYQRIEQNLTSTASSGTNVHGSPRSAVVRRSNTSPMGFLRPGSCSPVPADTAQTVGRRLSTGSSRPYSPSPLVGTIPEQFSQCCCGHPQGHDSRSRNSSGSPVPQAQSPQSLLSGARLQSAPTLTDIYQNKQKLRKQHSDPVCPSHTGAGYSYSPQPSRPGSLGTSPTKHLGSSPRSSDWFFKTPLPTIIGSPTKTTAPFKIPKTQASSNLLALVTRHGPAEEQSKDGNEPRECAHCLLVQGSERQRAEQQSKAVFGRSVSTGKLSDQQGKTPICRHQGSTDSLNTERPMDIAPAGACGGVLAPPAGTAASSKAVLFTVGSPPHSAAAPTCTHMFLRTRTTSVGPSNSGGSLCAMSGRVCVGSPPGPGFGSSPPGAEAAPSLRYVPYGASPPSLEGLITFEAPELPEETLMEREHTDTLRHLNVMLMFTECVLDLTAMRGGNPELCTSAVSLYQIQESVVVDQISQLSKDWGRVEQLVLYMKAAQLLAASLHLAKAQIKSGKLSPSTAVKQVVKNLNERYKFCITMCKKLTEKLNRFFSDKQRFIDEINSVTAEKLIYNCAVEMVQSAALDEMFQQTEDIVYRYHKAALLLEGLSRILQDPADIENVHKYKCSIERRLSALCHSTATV

| Structure (SMILES) | test | test system | setting | quantity | value |
| --- | --- | --- | --- | --- | --- |
| CCN(CC)c1ccc(C2=NNC(=O)CC2C)cc1[N+](=O)[O-] (stereo not shown) | enzyme activity, inhibitor | – | 10 µM | remaining activity | 97% |
| COc1cc(Nc2cnc(C#N)c(O[C@H](C)CN(C)C)n2)ncc1-c1cnn(C)c1 | enzyme activity, inhibitor, radiometric | – | 1 µM | remaining activity | 42% |
| CC(C)(O)[C@H]1CC[C@H](Nc2ccc3ncc(-c4cccc(C(F)(F)F)c4)n3n2)CC1 | enzyme activity, inhibitor | – | 1 µM | remaining activity | 97.9% |
| Cc1cnc(NC2CCOCC2)nc1-n1cnc(C(=O)NC(CN)c2cc(F)cc(Cl)c2)c1 (stereo not shown) | enzyme activity, inhibitor, radiometric | – | 1 µM | remaining activity | 110% |
| C[C@@H](c1cccc(C#N)c1)n1cc(Cl)cc(C(N)=O)c1=N | cell-free assay, competition with immobilised ligand | – | 1 µM | remaining binding | 89% |
| N#CCCc1ccc2c(c1)-c1[nH]c3ccc([N+](=O)[O-])cc3c1CC(=O)N2 | cell-free assay | – | 0.5 µM | remaining signal | 73.1% |
| CC(=O)N1CCC(c2ccc(C(=O)NC3=NCCN3)cc2C(F)(F)F)CC1 | cell-free assay, competition with immobilised ligand | – | 1 µM | remaining binding | 82% |
| Cc1ccc(C(=O)NCc2ccsc2)cc1C#Cc1cn(C(C)C)c2ncnc(N)c12 | enzyme activity, inhibitor | – | 1 µM | activity vs control | 92% |
| CS(=O)(=O)Nc1cccc(-c2csc(NC(=O)CSc3nc4nccnc4c(=O)n3CCc3ccccc3)n2)c1 | enzyme activity, inhibitor | – | 10 µM | inhibition | -2% |
| CCN1CCN(Cc2ccc(NC(=O)c3ccc(C)c(Oc4ccnc5[nH]ccc45)c3)cc2C(F)(F)F)CC1 | target engagement in cells, inhibitor, chemoproteomics | Huh-7 | 1 µM | inhibition | -16.6% |
| Nc1c(C(=O)NCc2ccc(C(=O)NCCCC3CCCCC3)cc2)cnn1-c1ccccc1 | cell-free assay, competition with immobilised ligand | – | 0.1 µM | remaining binding | 100% |
| FC(F)(F)Oc1cccc(-c2cnc3ccc(-c4ccncc4)nn23)c1 | enzyme activity, inhibitor, radiometric | – | 5 µM | activity vs control | 95% |
| CNC(=O)c1cc(Oc2ccc(NC(=O)Nc3ccc(Cl)c(C(F)(F)F)c3)cc2)ccn1 | cell-free assay | – | 0.5 µM | remaining signal | 106% |
| Cc1sc(C(=O)NC2COC2)cc1-n1cc(NC(=O)Nc2c(F)cccc2Cl)cn1 | enzyme activity, inhibitor | – | 10 µM | remaining activity | 74.9% |
| C[S+]([O-])c1ccc(-c2nc(-c3ccncc3)c(-c3ccc(F)cc3)[nH]2)cc1 (stereo not shown) | cell-free assay | – | 0.5 µM | remaining signal | 83.5% |
| Cc1ccc(C(=O)Nc2ccc(CN3CCN(C)CC3)c(C(F)(F)F)c2)cc1C#Cc1cnc2cccnn12 | enzyme activity, inhibitor | – | 23.5 nM | remaining activity | 94% |
| CN(C(=O)c1ccccc1)c1cc(N(C)c2ccc3c(c2)CCc2ccc(C(=O)NCCN4CCOCC4)cc2C3=O)ccc1F | cell-free assay, competition with immobilised ligand | – | 1 µM | remaining binding | 100% |
| CS(=O)(=O)CCNCc1ccc(-c2ccc3ncnc(Nc4ccc(OCc5cccc(F)c5)c(Cl)c4)c3c2)o1 | cell-free assay | – | 0.5 µM | remaining signal | 104% |
| N#Cc1ccc(Nc2ccc3[nH]c(=O)[nH]c3c2)c(Cl)c1 | cell-free assay, competition with immobilised ligand | – | 1 µM | remaining binding | 99% |
| COc1cc(Cl)c(C(=O)N[C@@H](CN[C@H]2CC[C@@H](N)CC2)Cc2ccc(C#N)cc2)cc1-c1ccc(CN[C@H](C)c2ccc(C)cc2)o1 | enzyme activity, inhibitor | – | 1 µM | remaining activity | 94% |
| Cc1nc(C2CCN(C(=O)c3ccc(OC(F)(F)F)cc3N)CC2)c2ncc(N3CCN(C)CC3)cc2n1 | cell-free assay, competition with immobilised ligand | – | 1 µM | remaining binding | 100% |
| O=C(Nc1cnn(-c2csc(C(=O)NC3COC3)c2)c1)Nc1ccccc1Cl | enzyme activity, inhibitor | – | 5 µM | remaining activity | 196% |
